Measurements reported in ChEMBL document CHEMBL2440012, “Design, synthesis and anticonvulsant properties of new N-Mannich bases derived from 3-phenylpyrrolidine-2,5-diones” (Bioorg Med Chem, 2013).
The source made the active and inactive calls. No cut-off for these calls is given here.

What was measured:
Rattus norvegicus [1] = assay: Neurotoxicity in po dosed albino Sprague-Dawley rat assessed as time to peak effect by rotorod test; assay type: toxicity, organism-based; settings: in vivo
Rattus norvegicus [2] = assay: Anticonvulsant activity against […] subcutaneous pentylenetetrazole-induced convulsion in po dosed albino Sprague-Dawley rat assessed as time to peak effect; assay type: functional
Rattus norvegicus [3] = assay: Anticonvulsant activity against maximal electroshock-induced seizures in po dosed albino Sprague-Dawley rat assessed as time to peak effect; assay type: functional
Rattus norvegicus [4] = assay: Protection index, ratio of TD50 for neurotoxicity in po dosed albino Sprague-Dawley rat by rotorod test to ED50 for anticonvulsant activity in po dosed albino Sprague-Dawley rat by MES test; assay type: functional
[5] = Neurotoxicity in po dosed albino Sprague-Dawley rat assessed as minimum motor impairment by rotorod test; assay type: toxicity, organism-based; settings: in vivo
Rattus norvegicus [6] = assay: Anticonvulsant activity in po dosed albino Sprague-Dawley rat assessed as protection against subcutaneous pentylenetetrazole-induced convulsion; assay type: functional
Rattus norvegicus [7] = assay: Anticonvulsant activity in albino Sprague-Dawley rat assessed as protection against maximal electroshock-induced seizures at 30 mg/kg, po measured after 4 hrs; assay type: functional
In short: (§1)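 Male Sprague-Dawley rats, four per group, dosed p.o. at 30 mg/kg in 0.5% methylcellulose/water suspension; MES test at 0.25, 0.5, 1, 2 and 4 h, motor impairment examined in parallel; number of rats out of four protected.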

Rattus norvegicus [8] = assay: Anticonvulsant activity in albino Sprague-Dawley rat assessed as protection against maximal electroshock-induced seizures at 30 mg/kg, po measured after 2 hrs; assay type: functional; in short: as §1
Rattus norvegicus [9] = assay: Anticonvulsant activity in albino Sprague-Dawley rat assessed as protection against maximal electroshock-induced seizures at 30 mg/kg, po measured after 1 hr; assay type: functional; in short: as §1
Rattus norvegicus [10] = assay: Anticonvulsant activity in albino Sprague-Dawley rat assessed as protection against maximal electroshock-induced seizures at 30 mg/kg, po measured after 0.5 hr; assay type: functional; in short: as §1
Rattus norvegicus [11] = assay: Anticonvulsant activity in albino Sprague-Dawley rat assessed as protection against maximal electroshock-induced seizures at 30 mg/kg, po measured after 0.25 hr; assay type: functional; in short: as §1
Mus musculus [12] = assay: Neurotoxicity in ip dosed albino CF1 mouse assessed as minimum motor impairment in half or more animals measured after 4 hrs by rotorod test; assay type: toxicity, organism-based; settings: in vivo
In short: (§2)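 Male CF-1 mice given ip suspension in 0.5% methylcellulose/water at 30, 100 and 300 mg/kg; MES, scPTZ (pentylenetetrazole 85 mg/kg sc, CD97 dose for clonic seizures ≥5 s) and rotarod (inability to hold balance 1 min in each of three trials) assessed at 0.5 and 4 h; value is minimum dose active in half or more animals.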

Mus musculus [13] = assay: Neurotoxicity in ip dosed albino CF1 mouse assessed as minimum motor impairment in half or more animals measured after 0.5 hrs by rotorod test; assay type: toxicity, organism-based; settings: in vivo; in short: as §2
Mus musculus [14] = assay: Anticonvulsant activity in albino CF1 mouse assessed as protection against subcutaneous pentylenetetrazole-induced convulsion at 300 mg/kg, ip measured after 4 hrs; assay type: functional, organism-based; design: dose 300 mg/kg; in short: as §2
Mus musculus [15] = assay: Anticonvulsant activity in albino CF1 mouse assessed as protection against subcutaneous pentylenetetrazole-induced convulsion at 300 mg/kg, ip measured after 0.5 hrs; assay type: functional, organism-based; design: dose 300 mg/kg; in short: as §2
Mus musculus [16] = assay: Anticonvulsant activity in ip dosed albino CF1 mouse assessed as protection against maximal electroshock-induced seizures in half or more animals measured after 0.5 hr; assay type: functional; settings: read-out: MED; in short: as §2
Mus musculus [17] = assay: Anticonvulsant activity in ip dosed albino CF1 mouse assessed as protection against maximal electroshock-induced seizures in half or more animals measured after 4 hrs; assay type: functional; settings: read-out: MED; in short: as §2
Mus musculus [18] = assay: Anticonvulsant activity in albino CF1 mouse assessed as assessed as protection against 6 Hz psychomotor seizure at 100 mg/kg, ip after 4 hrs by minimal clonic seizure test; assay type: functional; settings: route intraperitoneal
In short: (§3)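 Male CF-1 mice, groups of four, dosed ip in 0.5% methylcellulose/water suspension, then challenged by 6-Hz corneal stimulation at 32 mA (0.2 ms pulses, 3 s, constant current) at 0.25, 0.5, 1, 2 or 4 h; count of mice out of four protected from stunned posture/clonic seizure.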

Mus musculus [19] = assay: Anticonvulsant activity in albino CF1 mouse assessed as assessed as protection against 6 Hz psychomotor seizure at 100 mg/kg, ip after 2 hrs by minimal clonic seizure test; assay type: functional; settings: route intraperitoneal; in short: as §3
Mus musculus [20] = assay: Anticonvulsant activity in albino CF1 mouse assessed as assessed as protection against 6 Hz psychomotor seizure at 100 mg/kg, ip after 1 hr by minimal clonic seizure test; assay type: functional; settings: route intraperitoneal; in short: as §3
Mus musculus [21] = assay: Anticonvulsant activity in albino CF1 mouse assessed as assessed as protection against 6 Hz psychomotor seizure at 100 mg/kg, ip after 0.25 hr by minimal clonic seizure test; assay type: functional; settings: route intraperitoneal; in short: as §3
Mus musculus [22] = assay: Neurotoxicity in albino CF1 mouse assessed as minimum motor impairment at 300 mg/kg, ip measured after 4 hrs by rotorod test; assay type: toxicity, organism-based; design: dose 300 mg/kg, route intraperitoneal; settings: in vivo; in short: as §2
Mus musculus [23] = assay: Neurotoxicity in albino CF1 mouse assessed as minimum motor impairment at 300 mg/kg, ip measured after 0.5 hr by rotorod test; assay type: toxicity, organism-based; design: dose 300 mg/kg, route intraperitoneal; settings: in vivo; in short: as §2
Mus musculus [24] = assay: Anticonvulsant activity in albino CF1 mouse assessed as assessed as protection against 6 Hz psychomotor seizure at 100 mg/kg, ip after 0.5 hr by minimal clonic seizure test; assay type: functional; settings: route intraperitoneal; in short: as §3
Rattus norvegicus [25] = assay: Protection index, ratio of TD50 for neurotoxicity in po dosed albino Sprague-Dawley rat by rotorod test to ED50 for anticonvulsant activity in po dosed albino Sprague-Dawley rat by scPTZ test; assay type: functional
In short: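 Male Sprague-Dawley rats, compound suspended in 0.5% methylcellulose/water and given orally; tested at the time of peak effect. scPTZ: 70 mg/kg pentylenetetrazole sc; the end-point is clonic seizures lasting at least 5 s. Rotarod: motor impairment is failure to keep balance for 1 min in each of three trials. Groups of at least eight rats received several doses until at least three points fell within 10–90% effect. ED50, TD50 and 95% confidence intervals were derived by regression; PI = TD50/ED50.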

Rattus norvegicus [26] = assay: Anticonvulsant activity in po dosed albino Sprague-Dawley rat assessed as protection against maximal electroshock-induced seizures; assay type: functional
Mus musculus [27] = assay: Anticonvulsant activity in ip dosed albino CF1 mouse assessed as protection against subcutaneous pentylenetetrazole-induced convulsion in half or more animals measured after 4 hrs; assay type: functional; settings: albino CF1, 4 h, read-out: MED; in short: as §2
Mus musculus [28] = assay: Anticonvulsant activity in ip dosed albino CF1 mouse assessed as protection against subcutaneous pentylenetetrazole-induced convulsion in half or more animals measured after 0.5 hr; assay type: functional; settings: albino CF1, 0.5 h, read-out: MED; in short: as §2
Mus musculus [29] = assay: Anticonvulsant activity in albino CF1 mouse assessed as protection against maximal electroshock-induced seizures at 300 mg/kg, ip measured after 0.5 hr; assay type: functional, organism-based; design: dose 300 mg/kg; in short: as §2
Mus musculus [30] = assay: Anticonvulsant activity in albino CF1 mouse assessed as protection against maximal electroshock-induced seizures at 300 mg/kg, ip measured after 4 hrs; assay type: functional, organism-based; design: dose 300 mg/kg; in short: as §2
Mus musculus [31] = assay: Neurotoxicity in ip dosed albino CF1 mouse assessed as time to peak effect by rotorod test; assay type: toxicity, organism-based; settings: in vivo
Mus musculus [32] = assay: Anticonvulsant activity against 6 Hz psychomotor seizure in ip dosed albino CF1 mouse by minimal clonic seizure test; assay type: functional
Mus musculus [33] = assay: Anticonvulsant activity against 6 Hz psychomotor seizure in ip dosed albino CF1 mouse assessed as time to peak effect by minimal clonic seizure test; assay type: functional

| Structure (SMILES) | Activity (Rattus norvegicus [7]) | Activity (Rattus norvegicus [8]) | Activity (Rattus norvegicus [9]) | Activity (Rattus norvegicus [10]) | Activity (Rattus norvegicus [11]) | MED (Mus musculus [12]) | MED (Mus musculus [13]) | Activity (Mus musculus [14]) | Activity (Mus musculus [15]) | minimal effective dose (Mus musculus [16]) | minimal effective dose (Mus musculus [17]) | Activity (Mus musculus [22]) | Activity (Mus musculus [23]) | Activity (Mus musculus [29]) | Activity (Mus musculus [30]) | further results |
| --- | --- | --- | --- | --- | --- | --- | --- | --- | --- | --- | --- | --- | --- | --- | --- | --- |
| O=C1NC(=O)C(c2ccccc2)(c2ccccc2)N1 [PHENYTOIN] | 75% | 75% | 75% | 100% | 25% | 100 mg/kg | 100 mg/kg | inactive | inactive | 30 mg/kg | 30 mg/kg | – | – | – | – | Time (Rattus norvegicus [1]): 1 h; Time (Rattus norvegicus [2]): 1 h; Time (Rattus norvegicus [3]): 1 h; Ratio TD50/ED50 (Rattus norvegicus [4]): >3.6; TD50 [5]: > 100 mg/kg; ED50 (Rattus norvegicus [6]): > 500 mg/kg |
| O=C1CC(c2ccccc2)C(=O)N1CN1CCC(Cc2ccccc2)CC1 (racemic) | – | – | – | – | – | – | – | inactive | inactive | 100 mg/kg | 300 mg/kg | Non-toxic | Non-toxic | – | – | Activity (Mus musculus [18]): 0%; Activity (Mus musculus [19]): 25%; Activity (Mus musculus [20]): 25%; Activity (Mus musculus [21]): 0%; Activity (Mus musculus [24]): 0% |
| O=C1CC(c2cccc(Cl)c2)C(=O)N1CN1CCN(C2CCCCC2)CC1 (racemic) | – | – | – | – | – | – | – | inactive | inactive | 300 mg/kg | 300 mg/kg | Non-toxic | Non-toxic | – | – | – |
| CCC1(C)CC(=O)NC1=O (centres undefined) [ETHOSUXIMIDE] | – | – | – | – | – | – | – | – | – | – | – | Non-toxic | Non-toxic | inactive | inactive | Time (Rattus norvegicus [1]): 1 h; Time (Rattus norvegicus [2]): 1 h; Time (Rattus norvegicus [3]): 1 h; Ratio TD50/ED50 (Rattus norvegicus [25]): >2.99; TD50 [5]: > 500 mg/kg; ED50 (Rattus norvegicus [26]): > 500 mg/kg; minimal effective dose (Mus musculus [27]): 300 mg/kg; minimal effective dose (Mus musculus [28]): 100 mg/kg |
| O=C1CC(c2cccc(Cl)c2)C(=O)N1CN1CCN(c2ncccn2)CC1 (racemic) | inactive | inactive | inactive | inactive | inactive | – | – | inactive | inactive | – | 100 mg/kg | Non-toxic | Non-toxic | inactive | – | – |
| COc1ccccc1N1CCN(CN2C(=O)CC(c3cccc(Cl)c3)C2=O)CC1 (racemic) | – | – | – | – | – | 300 mg/kg | 300 mg/kg | inactive | inactive | – | – | – | – | inactive | inactive | – |
| O=C1CC(c2ccccc2)C(=O)N1CN1CCN(c2ncccn2)CC1 (racemic) | inactive | inactive | inactive | inactive | inactive | – | – | inactive | inactive | – | – | Non-toxic | Non-toxic | inactive | inactive | Time (Mus musculus [31]): 1 h; ED50 (Mus musculus [32]): 103 mg/kg; Time (Mus musculus [33]): 1 h; Activity (Mus musculus [18]): 0%; Activity (Mus musculus [19]): 50%; Activity (Mus musculus [20]): 50%; Activity (Mus musculus [21]): 75%; Activity (Mus musculus [24]): 50% |
| O=C1CC(c2cccc(Cl)c2)C(=O)N1CN1CCN(c2cccc(C(F)(F)F)c2)CC1 (racemic) | – | – | – | – | – | 300 mg/kg | 300 mg/kg | inactive | inactive | 100 mg/kg | 100 mg/kg | – | – | – | – | – |
| O=C1CC(c2ccccc2Cl)C(=O)N1CN1CCN(c2cccc(Cl)c2)CC1 (racemic) | – | – | – | – | – | 300 mg/kg | 100 mg/kg | inactive | inactive | – | 100 mg/kg | – | – | inactive | – | – |
